Source: ChEMBL document CHEMBL1158507, “Development of substituted 6-[4-fluoro-3-(piperazin-1-ylcarbonyl)benzyl]-4,5-dimethylpyridazin-3(2H)-ones as potent poly(ADP-ribose) polymerase-1 (PARP-1) inhibitors active in BRCA deficient cells” (Bioorg Med Chem Lett, 2010)
Calls of active or inactive are those of the source. No cut-off for these calls is given here.

Experiments:
[1] = biological target: Poly [ADP-ribose] polymerase 1 (Homo sapiens, UniProt P09874)
HeLa [2] = experiment: Antiproliferative activity against BRCA1 expressing human HeLa cells; format: functional
Procedure, shortened: (§1)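 Antiproliferation in HeLa cells, BRCA1-deficient and BRCA wild-type lines. Read-out is CC50 in nM. Values are means of at least two experiments.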

HeLa [3] = experiment: Antiproliferative activity against BRCA1 deficient human HeLa cells; format: functional
Procedure, shortened: as §1

[4] = Clearance in rat; format: ADME, organism-based; details: in vivo
[5] = Intrinsic clearance in rat liver microsomes; format: ADME, Microsome
[6] = Drug excretion in iv dosed rat urine after 24 hrs; format: ADME, organism-based; details: read-out: Activity
[7] = Half life in rat; format: ADME, organism-based; details: in vivo
[8] = Intrinsic clearance in human liver microsomes; format: ADME, Microsome
[9] = Volume of distribution at steady state in rat; format: ADME, organism-based; details: in vivo, read-out: Vdss
[10] = Oral bioavailability in rat; format: ADME, organism-based; details: in vivo
HeLa [11] = experiment: Selectivity for BRCA1 deficient human HeLa cells over BRCA1 expressing HeLa cells; format: functional
[12] = Drug excretion in iv dosed rat urine after 72 hrs; format: ADME, organism-based; details: read-out: Activity
[13] = Drug excretion in iv dosed rat bile after 72 hrs; format: ADME, organism-based; details: read-out: Activity
CYP2D6 = CYP2D6 (Homo sapiens, UniProt P10635); experiment: Inhibition of CYP2D6 at 10 uM; format: ADME
CYP2D6, sequence (P10635 whole entry): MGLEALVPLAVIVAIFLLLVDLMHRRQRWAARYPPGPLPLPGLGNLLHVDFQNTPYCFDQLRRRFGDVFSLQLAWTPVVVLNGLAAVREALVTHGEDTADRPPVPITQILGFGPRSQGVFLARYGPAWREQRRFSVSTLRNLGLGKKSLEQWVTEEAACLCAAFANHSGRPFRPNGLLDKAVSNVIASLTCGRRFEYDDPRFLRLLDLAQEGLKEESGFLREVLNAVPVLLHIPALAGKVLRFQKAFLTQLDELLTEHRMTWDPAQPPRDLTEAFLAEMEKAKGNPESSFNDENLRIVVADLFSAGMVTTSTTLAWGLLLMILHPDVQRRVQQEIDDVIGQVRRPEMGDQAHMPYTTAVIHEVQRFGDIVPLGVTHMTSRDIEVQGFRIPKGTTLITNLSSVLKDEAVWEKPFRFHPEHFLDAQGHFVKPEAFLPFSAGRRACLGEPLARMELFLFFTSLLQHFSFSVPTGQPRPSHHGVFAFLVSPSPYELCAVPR

[14] = biological target: Voltage-gated inwardly rectifying potassium channel KCNH2 (Homo sapiens, UniProt Q12809); experiment: Inhibition of human ERG
Voltage-gated inwardly rectifying potassium channel KCNH2, sequence (Q12809 whole entry): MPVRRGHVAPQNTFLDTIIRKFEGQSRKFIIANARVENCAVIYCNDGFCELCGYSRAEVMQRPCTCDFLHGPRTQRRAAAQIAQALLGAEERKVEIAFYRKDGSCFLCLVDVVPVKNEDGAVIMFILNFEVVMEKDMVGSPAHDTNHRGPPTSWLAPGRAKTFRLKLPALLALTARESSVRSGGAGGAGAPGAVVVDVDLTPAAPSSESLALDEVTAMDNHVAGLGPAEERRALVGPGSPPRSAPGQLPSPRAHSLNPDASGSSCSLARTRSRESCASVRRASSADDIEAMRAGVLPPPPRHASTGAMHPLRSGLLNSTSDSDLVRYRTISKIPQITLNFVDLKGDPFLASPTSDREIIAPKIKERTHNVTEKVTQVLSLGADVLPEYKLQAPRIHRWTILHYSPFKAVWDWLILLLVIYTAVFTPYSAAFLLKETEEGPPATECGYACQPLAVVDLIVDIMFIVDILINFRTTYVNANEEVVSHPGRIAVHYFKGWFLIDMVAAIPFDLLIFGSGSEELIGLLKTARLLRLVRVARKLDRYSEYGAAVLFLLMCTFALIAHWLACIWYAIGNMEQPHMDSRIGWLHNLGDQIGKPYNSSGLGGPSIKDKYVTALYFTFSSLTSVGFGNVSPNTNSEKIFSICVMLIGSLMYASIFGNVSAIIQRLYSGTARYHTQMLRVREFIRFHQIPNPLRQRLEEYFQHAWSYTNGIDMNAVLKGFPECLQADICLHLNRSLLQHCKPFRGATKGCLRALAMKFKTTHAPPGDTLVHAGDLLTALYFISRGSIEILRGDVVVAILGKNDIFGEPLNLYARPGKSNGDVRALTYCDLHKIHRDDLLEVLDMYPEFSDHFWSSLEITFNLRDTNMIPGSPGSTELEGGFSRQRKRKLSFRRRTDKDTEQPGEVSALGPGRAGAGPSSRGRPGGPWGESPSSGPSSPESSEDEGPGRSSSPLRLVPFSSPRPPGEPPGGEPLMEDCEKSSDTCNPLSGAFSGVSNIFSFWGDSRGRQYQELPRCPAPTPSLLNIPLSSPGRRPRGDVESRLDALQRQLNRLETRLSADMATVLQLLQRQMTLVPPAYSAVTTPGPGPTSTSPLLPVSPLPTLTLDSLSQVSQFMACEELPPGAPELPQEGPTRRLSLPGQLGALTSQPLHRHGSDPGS

HeLa [15] = experiment: Antiproliferative activity against BRCA1 deficient human HeLa cells at 5 uM; format: functional, cell-based
CYP3A4 = CYP3A4 (Homo sapiens, UniProt P08684); experiment: Inhibition of CYP3A4 at 10 uM; format: ADME
CYP3A4, sequence (P08684 whole entry): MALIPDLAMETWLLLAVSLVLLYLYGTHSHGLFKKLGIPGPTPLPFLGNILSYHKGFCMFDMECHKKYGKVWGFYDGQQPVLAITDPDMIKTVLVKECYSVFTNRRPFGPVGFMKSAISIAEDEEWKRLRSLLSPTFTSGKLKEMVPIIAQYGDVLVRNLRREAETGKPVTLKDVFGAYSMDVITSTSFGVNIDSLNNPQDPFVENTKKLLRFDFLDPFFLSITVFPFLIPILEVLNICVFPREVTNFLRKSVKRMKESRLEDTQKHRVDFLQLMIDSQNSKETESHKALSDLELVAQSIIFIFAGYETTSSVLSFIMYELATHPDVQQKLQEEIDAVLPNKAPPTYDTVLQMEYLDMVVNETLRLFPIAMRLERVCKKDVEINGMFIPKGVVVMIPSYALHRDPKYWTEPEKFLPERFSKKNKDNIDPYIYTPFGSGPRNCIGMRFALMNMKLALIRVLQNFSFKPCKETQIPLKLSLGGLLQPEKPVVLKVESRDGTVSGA

[16] = Induction of CYP450 at 10 uM relative to refampicin; format: ADME

Poly [ADP-ribose] polymerase 1, sequence (P09874 whole entry): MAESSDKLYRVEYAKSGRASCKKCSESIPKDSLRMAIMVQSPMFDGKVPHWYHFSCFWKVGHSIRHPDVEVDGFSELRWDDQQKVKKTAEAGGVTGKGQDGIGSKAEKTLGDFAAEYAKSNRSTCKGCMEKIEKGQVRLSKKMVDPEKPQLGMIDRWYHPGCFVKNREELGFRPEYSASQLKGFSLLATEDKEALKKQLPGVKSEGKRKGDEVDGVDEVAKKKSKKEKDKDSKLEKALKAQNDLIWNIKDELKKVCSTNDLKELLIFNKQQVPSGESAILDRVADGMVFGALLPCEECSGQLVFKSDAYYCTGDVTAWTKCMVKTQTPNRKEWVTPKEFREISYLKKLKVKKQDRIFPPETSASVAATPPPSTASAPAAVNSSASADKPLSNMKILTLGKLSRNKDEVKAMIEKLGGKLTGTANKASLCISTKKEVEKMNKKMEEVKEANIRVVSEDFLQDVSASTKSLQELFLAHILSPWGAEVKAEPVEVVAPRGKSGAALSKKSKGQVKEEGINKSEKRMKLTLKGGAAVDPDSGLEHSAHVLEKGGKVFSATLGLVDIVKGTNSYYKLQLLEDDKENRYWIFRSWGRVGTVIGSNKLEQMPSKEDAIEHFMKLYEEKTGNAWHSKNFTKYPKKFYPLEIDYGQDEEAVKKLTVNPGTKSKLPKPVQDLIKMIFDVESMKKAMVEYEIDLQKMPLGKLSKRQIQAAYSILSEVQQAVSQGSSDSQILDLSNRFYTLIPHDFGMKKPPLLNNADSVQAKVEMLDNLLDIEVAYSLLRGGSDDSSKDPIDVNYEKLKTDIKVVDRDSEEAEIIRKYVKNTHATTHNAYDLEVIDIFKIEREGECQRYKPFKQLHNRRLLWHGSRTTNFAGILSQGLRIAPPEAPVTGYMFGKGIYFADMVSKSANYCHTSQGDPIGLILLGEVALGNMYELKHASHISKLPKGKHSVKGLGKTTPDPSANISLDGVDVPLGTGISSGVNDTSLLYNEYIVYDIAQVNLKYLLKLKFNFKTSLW

Compound | IC50 [1] [nM] | CC50 (HeLa [2]) [µM] | CC50 (HeLa [3]) [nM] | also measured
Cc1c(Cc2ccc(F)c(C(=O)N3CCN(C(=O)C4(C)CCCN4)CC3)c2)n[nH]c(=O)c1C (stereo not given) | 2.8 | > 5 | 90 | clearance [4]: 38 mL/min/kg; microsomal CLint [5]: < 1 µL/min/mg; bioavailability [10]: < 3%; Ratio (HeLa [11]): 30; dose excreted at 72 h [12]: 82%; microsomal CLint [8]: < 1 µL/min/mg; dose excreted at 72 h [13]: 3%
CNC1(C(=O)N2CCN(C(=O)c3cc(Cc4n[nH]c(=O)c(C)c4C)ccc3F)CC2)CC1 |  | > 5 | 240 | 
Cc1c(Cc2ccc(F)c(C(=O)N3CCC4(CCN4)CC3)c2)n[nH]c(=O)c1C | 4.6 | > 5 | > 5000 | 
Cc1c(Cc2ccc(F)c(C(=O)N3CCN(C(=O)C4(NCC5CC5)CCCCC4)CC3)c2)n[nH]c(=O)c1C | 3.5 | 1.9 | 170 | 
Cc1c(Cc2ccc(F)c(C(=O)N3CCN(C(=O)[C@]4(C)CCCN4)CC3)c2)n[nH]c(=O)c1C | 3.8 | > 40 | 780 | 
Cc1c(Cc2ccc(F)c(C(=O)N3CCN(C(=O)[C@@]4(C)CCN4)CC3)c2)n[nH]c(=O)c1C | 3.1 | > 40 | 78 | microsomal CLint [5]: < 1 µL/min/mg; dose excreted at 24 h [6]: 11%; bioavailability [10]: < 3%; microsomal CLint [8]: 3 µL/min/mg
O=C(c1cc(Cc2c[nH]c(=O)c3cc(Cl)c(Cl)n23)ccc1F)N1CCC2(CCCN2)CC1 | 2.5 | > 5 | 48 | clearance [4]: 130 mL/min/kg; inhibition at 10 µM (CYP2D6): 35%; microsomal CLint [5]: 65 µL/min/mg; Ratio (HeLa [11]): >100; IC50 [14]: 12 µM
CNC1(C(=O)N2CCN(C(=O)c3cc(Cc4n[nH]c(=O)c(C)c4C)ccc3F)CC2)CCCC1 | 2.7 | > 5 | 81 | 
Cc1c(Cc2ccc(F)c(C(=O)N3CCN(C(=O)C4(C)CCCCN4)CC3)c2)n[nH]c(=O)c1C (stereo not given) | 12 | > 20 | 2000 | 
Cc1c(Cc2ccc(F)c(C(=O)N3CCN(C(=O)[C@@]4(C)CCCN4)CC3)c2)n[nH]c(=O)c1C | 1.3 | > 5 | 45 | Ratio (HeLa [11]): 100
Cc1c(Cc2ccc(F)c(C(=O)N3CCN(C(=O)C4(N5CCCC5)CCCC4)CC3)c2)n[nH]c(=O)c1C | 2.7 | 1.5 | 89 | 
Cc1c(Cc2ccc(F)c(C(=O)N3CCN(C(=O)C4(C)CCCO4)CC3)c2)n[nH]c(=O)c1C (stereo not given) | 2.8 | 11 | 380 | 
Cc1c(Cc2ccc(F)c(C(=O)N3CCN(C(=O)C(C)(C)N(C)C)CC3)c2)n[nH]c(=O)c1C | 1.8 | > 2.5 | 360 | 
Cc1c(Cc2ccc(F)c(C(=O)N3CCC4(CCNC4)CC3)c2)n[nH]c(=O)c1C | 4.7 | > 5 | > 5000 | 
Cc1c(Cc2ccc(F)c(C(=O)N3CCN(C(=O)C4CCNC4)CC3)c2)n[nH]c(=O)c1C (stereo not given) | 3.9 | > 5 | > 5000 | Activity (HeLa [15]): inactive
Cc1c(Cc2ccc(F)c(C(=O)N3CCN(C(=O)C4(Nc5ccccc5)CCCC4)CC3)c2)n[nH]c(=O)c1C | 3.9 | 0.87 | 130 | 

Now from value to compound, other results behind:

IC50 [1] [nM] | Compound | CC50 (HeLa [2]) [µM] | CC50 (HeLa [3]) [nM] | also measured
1.8 | C=CCC1(C(=O)N2CCN(C(=O)c3cc(Cc4n[nH]c(=O)c(C)c4C)ccc3F)CC2)CCCN1 (stereo not given) | 19 | 31 | 
4.2 | Cc1c(Cc2ccc(F)c(C(=O)N3CCN(C(=O)[C@@]4(Cc5ccc(F)cc5)CCCN4)CC3)c2)n[nH]c(=O)c1C | 15 | 290 | 
3.1 | CCNC1(C(=O)N2CCN(C(=O)c3cc(Cc4n[nH]c(=O)c(C)c4C)ccc3F)CC2)CCCC1 | 4 | 91 | 
2.6 | Cc1c(Cc2ccc(F)c(C(=O)N3CCC4(CCCN4)CC3)c2)n[nH]c(=O)c1C | > 5 | 49 | clearance [4]: 57 mL/min/kg; microsomal CLint [5]: < 1 µL/min/mg; dose excreted at 24 h [6]: 37%; half-life [7]: 222 min; microsomal CLint [8]: < 1 µL/min/mg; Vd [9]: 6.7 L/kg
5.7 | Cc1c(Cc2ccc(F)c(C(=O)N3CCN(C(=O)C4(N(C)C)CC4)CC3)c2)n[nH]c(=O)c1C | 7.7 | 350 | 
3.2 | Cc1c(Cc2ccc(F)c(C(=O)N3CCN(C(=O)C4(NCC5CC5)CCC4)CC3)c2)n[nH]c(=O)c1C | 0.45 | 24 | 
3.8 | CCC1(C(=O)N2CCN(C(=O)c3cc(Cc4n[nH]c(=O)c(C)c4C)ccc3F)CC2)CCCN1 (stereo not given) | 16 | 24 | microsomal CLint [5]: 6 µL/min/mg; bioavailability [10]: < 3%; microsomal CLint [8]: 13 µL/min/mg
9.7 | CCN1CCCC12CCN(C(=O)c1cc(Cc3n[nH]c(=O)c(C)c3C)ccc1F)CC2 | > 5 | 170 | 
2.4 | Cc1c(Cc2ccc(F)c(C(=O)N3CCN(C(=O)C4(NCC5CC5)CCCC4)CC3)c2)n[nH]c(=O)c1C | 2.1 | 71 | 
2.7 | Cc1c(Cc2ccc(F)c(C(=O)N3CCN(C(=O)[C@H]4CCCN4)CC3)c2)n[nH]c(=O)c1C | > 10 | 220 | 
3.1 | Cc1c(Cc2ccc(F)c(C(=O)N3CCN(C(=O)[C@@H]4CCCN4)CC3)c2)n[nH]c(=O)c1C | > 10 | 3000 | 
3.7 | CNC(C)(C)C(=O)N1CCN(C(=O)c2cc(Cc3n[nH]c(=O)c(C)c3C)ccc2F)CC1 | > 5 | 280 | clearance [4]: 64 mL/min/kg; microsomal CLint [5]: 7 µL/min/mg; microsomal CLint [8]: 10 µL/min/mg
2.5 | Cc1c(Cc2ccc(F)c(C(=O)N3CCN(C(=O)[C@]4(Cc5ccc(F)cc5)CCCN4)CC3)c2)n[nH]c(=O)c1C | 3.3 | 15 | 
4.5 | Cc1c(Cc2ccc(F)c(C(=O)N3CCC4(CCCN4C)CC3)c2)n[nH]c(=O)c1C | > 5 | 100 | 
3.3 | Cc1c(Cc2ccc(F)c(C(=O)N3CCN(C(=O)C4(Cc5ccccc5)CCCN4)CC3)c2)n[nH]c(=O)c1C (stereo not given) | > 5 | 53 | 
3.6 | Cc1c(Cc2ccc(F)c(C(=O)N3CCN(C(=O)C4(Cc5ccc(F)cc5)CCCN4)CC3)c2)n[nH]c(=O)c1C (stereo not given) | 2.7 | 9.1 | inhibition at 10 µM (CYP3A4): 73%
2 | CNC(C)(C)C(=O)N1CCN(C(=O)c2cc(Cc3c[nH]c(=O)c4cc(Cl)c(Cl)n34)ccc2F)CC1 | > 5 | 53 | Activity [16]: 14%; clearance [4]: > 200 mL/min/kg; inhibition at 10 µM (CYP3A4): 25%; microsomal CLint [5]: 122 µL/min/mg; Ratio (HeLa [11]): >100; IC50 [14]: 11 µM
